Data taken from the EternaBench riboswitch data.

Tested on: MS2 coat protein
Assay: apparent Kd, MS2 coat protein; higher = weaker binding; RNA-MaP array; FMN 200 µM where present
Outline: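 Stalled E. coli RNA polymerase transcribed each design on Illumina sequencing-chip clusters. The clusters were titrated with SNAP-549-labelled MS2 coat protein, starting at 0.7 or 1.5 nM and doubling up to 3 µM, first without ligand and then with constant ligand, in 100 mM Tris-HCl pH 7.5, 80 mM KCl, 4 mM MgCl2, BSA, DTT, yeast tRNA and Tween-20. Green signal was normalised to red-channel RNA signal and to the control-cluster median Fmax. The apparent Kd is the median of filtered binding-curve fits made for each cluster.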

[1] = designed as: OFF switch for flavin mononucleotide, no ligand
[2] = ligand present: flavin mononucleotide, designed as: OFF switch for flavin mononucleotide
[3] = designed as: ON switch for flavin mononucleotide, no ligand
[4] = ligand present: flavin mononucleotide, designed as: ON switch for flavin mononucleotide

Sequence | apparent Kd [1] [nM] | apparent Kd [2] [nM] | apparent Kd [3] [nM] | apparent Kd [4] [nM]
GCACGGUAUGUAGGAUAUGCAUAGCAUUGCUAUGCAGAAGGACAUGAGGAUCACCCAUGUAUGUAUUCCAUACUAAUCCCGUGC | 5.89 | 5.79 |  | 
GUGCGAGCCACAGGAUAUCUACAGAUUUAUUGUAGAGAAGGGUGACCUCGUGCACCACAUGAGGAUCACCCAUGUAACUAGGCG |  |  | 30 | 48.2
UCCUUCUGUUGAGGAUAUGUAAGACAGCGGCUGCUAUUACGGCACGCUGAUACAGAAGGCAACAUGAGGAUCACCCAUGUUCAA | 24.1 | 189 |  | 
AUGCGUGGCUAGGAUAUUGAGGAAAUUAGUCAGCGAGAAGGAGCCACAUGAGGAUCACCCAUGUGGUGAAGCUC | 15.5 | 60.3 |  | 
UUACAUACAAAGUUACAUGAGGAUCACCCAUGUUUAUUGGGAAGAAGGGUAACAUUAUUAAAUAUAUAGGAUAUUUCACAAUUG |  |  | 558 | 359
GAAUGAAAGCAGAAGGCCGCACAUGAGGAUCACCCAUGUGAAAACAGAUGGAGGAUAUGCGAACGUUCGCUUUGAAAAGUAAAG |  |  | 13.5 | 6.35
GGCUAGUCAGGAUAUACGAACAUGUCAAAAGACGUGAAGGGACAUGAGGAUCACCCAUGUAGAAGGGACUAGCG | 29.4 | 141 |  | 
GCGAUUUUGUAAGGAUAUACACGAGUUUCAAGUGUAGAAGGUACUUACAUGAGGAUCACCCAUGUAUACUUGGAUAAUAGUCGU |  |  | 29.2 | 23.5
UUAUUACGAGGAUAUCGUUUUUAUCACAUGAGGAUCACCCAUGUAAUUUAUGUUUCGUUUCGAGAAGGCGUUUGUU | 23.4 | 19.6 |  | 
GGGAUCAUCGGAGGAUAUCAUGUAGAUACAUGAGGAUCACCCAUGUCGAUGGAGACAUCGGAGAUUGAGAAGGCCGAUGAUCCG |  |  | 741 | 28.9
AUUCGACAUGAGGAUCACCCAUGUAAGGAUAUGAUAGUUCUGAUAAGGGCUAGCCUAUUCAGAAGGUACGUGGC | 35.5 | 31.4 |  | 
CUAUGAACGAUAGGAUAUACUGAGGUUGAGUGGGUAGAAGGAUCGAUAGUGUAGAAGACAUGAGGAUCACCCAUGUUAUGGAUU |  |  | 505 | 318
AAGGUGCAGGUACAGGAUAUGUUGCUCGUAACAUGAGGAUCACCCAUGUACCUAUGAGAUUAAAUGCAGAAGGGUGCACACCAAA |  |  | 792 | 87.5
UCACGGGACUAAGGAUAUACAUGAACUAUUAUUGUAGAAGGUAGAAUGUUAGCUUAUACACUAAACAUGAGGAUCACCCAUGUA | 36.5 | 32.8 |  | 
GCGUAUAAGGUGUAGCUAGACAUUCAAGAAGGGUGAAGAACAUGAGGAUCACCCAUGUAGUAGGUACAGGAUAUUGAUUUACGC |  |  | 656 | 372
CAGAAGUCAGGAUAUGCAUGGCGGGACUUGCGUCGUGGCGUGCAGAAGGGACAUGAGGAUCACCCAUGUAAAGA | 52.5 | 62.4 |  | 
AAUUUACAUGAGGAUCACCCAUGUGAGGAUAUACACACAUGCUUGUUAUUGCGUGUGUGUAGAAGGCGCGUGAU | 97.3 | 153 |  | 
CCUCUGUUAGGAUAUCUUUUGUUCGCCGUAGGUCGGAUCAUGGAGAAGGGACAUGAGGAUCACCCAUGUUUACC | 29.7 | 56.2 |  | 
UGUCGAAGCAGAGGAUAUUACAUGAGGAUCACCCAUGUAUGAACCAAUAGCUGGAAACAGCAAUGUAAGAAGGCUGCUCCGACA | 11.8 | 138 |  | 
CGAUAUAUGAAGGACGGAAACGUACAUGAGGAUCACCCAUGUAGAAGGCGAUCCGCAACGCGGAUCGAGGAUAUAUAGUAUACA | 24.2 | 17.6 |  | 
AAACAAGCAGGGAUGCUUCGCAGGGAGGAUAUCUGACUGGGCGGACAUGAGGAUCACCCAUGUACAGAGAAGGCCCAAAGCACC | 620 | 32 |  | 
CCAGAUAUGUGAGGAUAUAUAGUGGAAUACACUAUAGAAGGUAUGUGAGAACAUGAGGAUCACCCAUGUCAUUGGAUAUCUGGA |  |  | 33.5 | 38.1
AUCAAUCAUGUAGGAUAUGCGUGGCGAAGCUAUGCAGAAGGACAUGAGGAUCACCCAUGUCUUUCUGUCUGCGGACGGACAGGA | 19.2 | 55.7 |  | 
UCUACAUAGAUUCAUCAAUACAGUAAGGAUAUGAGAUACAUGAGGAUCACCCAUGUGCAUGUGAAUUAGAAGGUACAAUUAACU | 15.7 | 12.8 |  | 
AUCGACAACAUCAUGGUGGAUCCUGAGGAUAUGAAUAGCUACAUGAGGAUCACCCAUGUCCCGCGUCAGAAGGCAGGUUUGAUC |  |  | 400 | 41.3
CCGCUAAUAGGAUAUACAUGAGGAUCACCCAUGUCACUCUUCAUUGGUGUCUCUUCAAGUAGAAGGGUUGCUCA | 28.5 | 28.1 |  | 
UCGUUUGUACUAGGAUAUACCGACGAAAGAUCAGUAGAAGGAGUAACAGACAUGAGGAUCACCCAUGUAUGGGUCCUUAAACAA | 35.8 | 217 |  | 
GCCAAUACCGAGGAUAUCCUGAAGCACAUAUCUGGAGAAGGCGGUACAUGAGGAUCACCCAUGUGCUCGUGAGA | 21.6 | 33 |  | 
